# BindingDB's records for doi:10.1021/jm0504454 (Sapienza University of Rome, 2005)
# pIC50: −log10 of the molar value.
# Molecular target: RNA-directed RNA polymerase (UniProt O39930)
# Assay: Inhibitory concentration against NS5B HCV polymerase using [alpha-32P]UTP as radioligand (30 degree C for 2 h, at pH 7.5 with Tris-HCl buffer)
# Outline: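 Recombinant HCV RdRp (1 nM) in 20 mM Tris-HCl pH 7.5, 5 mM MgCl2, 1 mM DTT, 1 mM EDTA, RNase inhibitor, 50 µg/mL actinomycin D, 10 µg/mL RNA template, 0.5 mM ATP/CTP/GTP, [α-32P]UTP, limiting nucleotide 10 µM. 30 °C, 2 h; proteinase K stop, extraction, urea-PAGE, phosphorimaging. IC50s rescaled by a reference inhibitor's measured/literature IC50 ratio.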
# Sequence of RNA-directed RNA polymerase (O39930 whole entry): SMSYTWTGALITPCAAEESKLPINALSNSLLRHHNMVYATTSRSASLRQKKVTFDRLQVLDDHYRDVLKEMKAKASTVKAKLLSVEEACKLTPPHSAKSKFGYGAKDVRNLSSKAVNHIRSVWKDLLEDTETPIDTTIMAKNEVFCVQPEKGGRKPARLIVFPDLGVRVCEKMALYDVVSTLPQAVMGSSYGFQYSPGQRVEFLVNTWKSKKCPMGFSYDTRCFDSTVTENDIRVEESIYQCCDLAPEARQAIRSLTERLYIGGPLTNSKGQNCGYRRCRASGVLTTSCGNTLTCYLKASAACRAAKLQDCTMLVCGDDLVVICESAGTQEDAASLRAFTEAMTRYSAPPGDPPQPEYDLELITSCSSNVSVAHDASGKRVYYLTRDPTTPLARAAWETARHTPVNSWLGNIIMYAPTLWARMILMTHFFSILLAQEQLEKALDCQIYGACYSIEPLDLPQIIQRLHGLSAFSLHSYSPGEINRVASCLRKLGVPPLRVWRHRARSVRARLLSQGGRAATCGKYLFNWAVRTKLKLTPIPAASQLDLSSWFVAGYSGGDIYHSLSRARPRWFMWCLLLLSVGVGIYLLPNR
row,pIC50,Compound
1,4.30,O=C(O)C(=O)CC(=O)c1ccco1
2,4.55,Cc1ccc(Cn2cccc2C=CC(=O)CC(=O)C(=O)O)cc1
3,4.80,COc1ccc(Cn2cccc2C=CC(=O)CC(=O)C(=O)O)cc1
4,4.55,O=C(O)C(=O)CC(=O)c1cccc(-c2ccccc2)c1
5,4.72,O=C(O)C(=O)CC(=O)c1cccc(Oc2ccccc2)c1
6,4.89,O=C(O)C(=O)CC(=O)c1cccn1Cc1ccc2ccccc2c1 [(Z)-2-Hydroxy-4-(1-naphthalen-2-ylmethyl-1H-pyrrol-2-yl)-4-oxo-but-2-enoic acid]
7,4.89,O=C(O)C(=O)CC(=O)c1cccn1Cc1ccc(O)cc1 [(Z)-2-Hydroxy-4-[1-(4-hydroxy-benzyl)-1H-pyrrol-2-yl]-4-oxo-but-2-enoic acid]
8,4.72,O=C(O)C(=O)CC(=O)c1cccc(NC(=O)C(=O)O)c1 [(Z)-2-Hydroxy-4-[3-(oxalyl-amino)-phenyl]-4-oxo-but-2-enoic acid]
9,5.09,O=C(O)C(=O)CC(=O)c1ccc(N2CCCCC2)s1 [(Z)-2-Hydroxy-4-oxo-4-(5-piperidin-1-yl-thiophen-2-yl)-but-2-enoic acid]
10,4.30,O=C(O)C(=O)CC(=O)c1cccc(OCc2cccc(Oc3ccccc3)c2)c1 [(Z)-2-Hydroxy-4-oxo-4-[3-(3-phenoxy-benzyloxy)-phenyl]-but-2-enoic acid]
11,5.09,"Cc1cc(C)c(C(=O)CC(=O)C(=O)O)s1 [(Z)-4-(3,5-Dimethyl-thiophen-2-yl)-2-hydroxy-4-oxo-but-2-enoic acid]"
12,4.89,N#CCCCCn1cccc1C(=O)CC(=O)C(=O)O [(Z)-4-[1-(4-Cyano-butyl)-1H-pyrrol-2-yl]-2-hydroxy-4-oxo-but-2-enoic acid]
13,4.74,O=C(O)C(=O)CC(=O)c1cc(I)cn1Cc1ccc(F)cc1 [(Z)-4-[1-(4-Fluoro-benzyl)-4-iodo-1H-pyrrol-2-yl]-2-hydroxy-4-oxo-but-2-enoic acid]
14,4.74,O=C(O)C(=O)CC(=O)c1ccsc1Cc1ccc(F)cc1 [(Z)-4-[2-(4-Fluoro-benzyl)-thiophen-3-yl]-2-hydroxy-4-oxo-but-2-enoic acid]
15,7.00,N#Cc1cccc(Cl)c1COc1cc(O)cc(C(=O)CC(=O)C(=O)O)c1 [(Z)-4-[3-(2-Chloro-6-cyano-benzyloxy)-5-hydroxy-phenyl]-2-hydroxy-4-oxo-but-2-enoic acid]
16,4.30,O=C(O)C(=O)CC(=O)c1cccc(OCc2ccc(-c3ccccc3)cc2)c1 [(Z)-4-[3-(Biphenyl-4-ylmethoxy)-phenyl]-2-hydroxy-4-oxo-but-2-enoic acid]
17,4.74,"O=C(C=Cc1c[nH]c2ccc(Cl)cc12)CC(=O)C(=O)O [(Z)-6-((E)-5-Chloro-1H-indol-3-yl)-2-hydroxy-4-oxo-hexa-2,5-dienoic acid]"
18,4.74,"O=C(C=Cc1cccn1Cc1cccc(F)c1)CC(=O)C(=O)O [(Z)-6-[1-(3-Fluoro-benzyl)-1H-pyrrol-2-yl]-2-hydroxy-4-oxo-hexa-2,5-dienoic acid]"
19,4.74,"Cc1ccccc1Cn1cccc1C=CC(=O)CC(=O)C(=O)O [(Z)-6-[1-((E)-obenzyl)-1H-Pyrrol-2-yl]-2-hydroxy-4-oxo-hexa-2,5-dienoic acid]"
20,4.80,"Cn1cc(C(=O)c2ccc(F)cc2)cc1C=CC(=O)CC(=O)C(=O)O [(Z)-6-[4-(4-Fluoro-benzoyl)-1-methyl-1H-pyrrol-2-yl]-2-hydroxy-4-oxo-hexa-2,5-dienoic acid]"
